Results: article PMC7442746 (ACS chemical biology, 2020)

Assays:
[1] = target: T1, recombinant human HDAC10 (TwinStrep-HDAC10 fusion protein) (Homo sapiens, UniProt Q969S8); experiment: Differential scanning fluorimetry; type: binding; conditions: protein 3 μM, inhibitor 6 μM; for melting temperature (Tm) of TwinStrep-HDAC10 with inhibitor: Tm 65.90 °C with 0.6% DMSO, n = 2
T1 sequence (Q969S8 1-669): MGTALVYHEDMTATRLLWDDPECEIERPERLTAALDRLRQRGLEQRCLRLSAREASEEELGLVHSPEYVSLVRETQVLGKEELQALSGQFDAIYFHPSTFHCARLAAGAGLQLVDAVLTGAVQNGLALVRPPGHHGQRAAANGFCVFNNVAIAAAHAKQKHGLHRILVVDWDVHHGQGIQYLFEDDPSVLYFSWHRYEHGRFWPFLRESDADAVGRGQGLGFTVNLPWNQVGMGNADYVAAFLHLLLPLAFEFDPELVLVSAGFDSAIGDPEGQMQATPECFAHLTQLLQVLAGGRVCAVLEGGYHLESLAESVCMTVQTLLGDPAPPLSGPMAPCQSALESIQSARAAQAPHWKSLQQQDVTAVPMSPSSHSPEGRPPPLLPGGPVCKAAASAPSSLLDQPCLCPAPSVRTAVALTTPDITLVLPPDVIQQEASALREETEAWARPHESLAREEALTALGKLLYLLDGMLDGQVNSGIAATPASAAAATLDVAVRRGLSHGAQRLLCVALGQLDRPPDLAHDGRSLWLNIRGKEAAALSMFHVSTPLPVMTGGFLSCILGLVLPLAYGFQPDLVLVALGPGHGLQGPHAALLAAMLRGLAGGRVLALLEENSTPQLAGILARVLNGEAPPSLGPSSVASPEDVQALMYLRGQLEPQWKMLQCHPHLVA
In short: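 Nano-DSF on recombinant human HDAC10 with an N-terminal TwinStrep tag. Protein at 3 μM and test compound at 6 μM (protein:inhibitor 1:2). Controls were protein alone and protein with DMSO, each run once. Compound runs were done twice and Tm reported as the mean of the two. Thermal shift was taken as the Tm change from the DMSO control.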

[2] = system: HDAC10 over HDAC6; conditions: cited from earlier work
[3] = system: human HDAC10; conditions: oxa analogue weaker than Tubastatin A; cited from earlier work

Row | SMILES | melting temperature (Tm) of TwinStrep-HDAC10 with inhibitor [1] | selectivity for inhibition of HDAC10 compared to HDAC6 [2] | thermal shift ([1]; relative to DMSO control) | difference in HDAC10 binding affinity between Tubastatin A and its oxa analogue [3]
1 | CN1CCc2c(c3ccccc3n2Cc2ccc(C(=O)NO)cc2)C1 [Tubastatin A, reference compound] | 72.94 ± 0.08 °C | ~8 fold | – | –
2 | O=C(NO)c1ccc(Cn2c3c(c4ccccc42)COCC3)cc1 [oxa-Tubastatin A] | 67.27 ± 0.01 °C | – | 1.37 °C | 52 fold
